Assay: inhibition of HCV infection in cells, late-stage follow-up, counter-screen for HCV core dimerization inhibitor project, Huh-7.5 cells, quantitative PCR, fluorescence (AID 485271)
Conditions: Huh-7.5 HCV J6/JFH-1 infection, RT-qPCR viral RNA
Procedure, shortened: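 System – HCV J6/JFH-1-infected Huh-7.5 cells · Doses – 1:10 dilution series of compound from 100 µM to 0.001 µM · Repeats – triplicates · Reagent – HCV 2a J6/JFH-1 virus given together with compound · Technique – TaqMan RT-qPCR of viral RNA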

Cc1ccc(Cc2c(C)nc3nc(SCC(=O)NCCCN4CCCCCC4)nn3c2C)cc1
IC50 (time point 1): 6.6 µM
IC50 (time point 2): 12 µM
